Values after ≈ are worked out from the molar mass of the structure shown.
Assays:
[1] = system: Escherichia coli; test: Antimicrobial activity against rifampicin-resistant Escherichia coli X1037 transconjugant by broth microdilution method; type: functional
[2] = system: Shigella sonnei; test: Antimicrobial activity against Shigella sonnei UIH-1 expressing beta-lactamase CTX-M-64 by broth microdilution method; type: functional
Outline: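 MICs determined by CLSI broth microdilution on an automated panel system. […] Susceptibility categories assigned by CLSI criteria.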

[3] = system: Escherichia coli; test: Antimicrobial activity against Escherichia coli XL-1 Blue harboring plasmid CL1920 by broth microdilution method; type: functional
[4] = system: Escherichia coli; test: Antimicrobial activity against rifampicin-resistant Escherichia coli X1037 by broth microdilution method; type: functional
[5] = system: Escherichia coli; test: Antimicrobial activity against Escherichia coli XL-1 Blue transconjugant harboring beta-lactamase CTX-M-64 by broth microdilution method; type: functional
[6] = Inhibition of Shigella sonnei UIH-1 beta-lactamase CTX-M-64 by spectrophotometry in presence of 100 uM nitrocefin
Outline: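 Recombinant CTX-M-64 was expressed from pET29a in E. coli BL21(DE3)pLysS (0.5 mM IPTG, 3 h, 37°C). It was purified by SP cation exchange (MES pH 6.0, NaCl gradient) then gel filtration. Enzyme was preincubated 5 min at 37°C with varied clavulanic acid before adding 100 μM nitrocefin. Hydrolysis was read at 485 nm in 50 mM phosphate pH 7.0, 37°C. IC50 is the inhibitor level halving the rate.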

[7] = system: Shigella sonnei; test: Antimicrobial activity against Shigella sonnei UIH-1 expressing beta-lactamase CTX-M-64 by disk diffusion method in presence of beta-lactamase inhibitor Sulbactam; type: functional
[8] = system: Shigella sonnei; test: Antimicrobial activity against Shigella sonnei UIH-1 expressing beta-lactamase CTX-M-64 by disk diffusion method; type: functional
Outline: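 Non-β-lactam susceptibility determined by CLSI disk diffusion on the clinical isolate. Categories assigned by CLSI criteria.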

[9] = system: Escherichia coli; test: Antimicrobial activity against Escherichia coli XL-1 Blue harboring beta-lactamase CTx-M-64transconjugant by disk diffusion method in presence of beta-lactamase inhibitor Sulbactam; type: functional
[10] = system: Escherichia coli; test: Antimicrobial activity against Escherichia coli XL-1 Blue transconjugant harboring beta-lactamase CTX-M-64 by disk diffusion method; type: functional
Outline: (§1)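 Non-β-lactam agents were tested by CLSI disk diffusion. Susceptibility categories were assigned by CLSI criteria.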

[11] = system: Escherichia coli; test: Antimicrobial activity against rifampicin-resistant Escherichia coli X1037 transconjugant by disk diffusion method; type: functional; outline: as §1
[12] = system: Escherichia coli; test: Antimicrobial activity against rifampicin-resistant Escherichia coli X1037 by disk diffusion method; type: functional; outline: as §1
[13] = system: Escherichia coli; test: Antimicrobial activity against Escherichia coli XL-1 Blue harboring plasmid CL1920 by disk diffusion method; type: functional
[14] = system: Shigella sonnei; test: Activity at Shigella sonnei UIH-1 beta-lactamase CTX-M-64 by spectrophotometry
Outline: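 Recombinant enzyme from E. coli BL21(DE3)pLysS/pET29a, purified by cation exchange and gel filtration. Assays at 37°C in 50 mM phosphate pH 7.0, six substrate concentrations, UV-vis readout. Km and kcat from Michaelis-Menten fits of initial rates.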

[15] = system: Shigella sonnei; conditions: UIH-1
[16] = system: Shigella sonnei; test: Antimicrobial activity against Shigella sonnei UIH-1 expressing beta-lactamase CTX-M-64 by broth microdilution method in presence of 4 ug/ml beta-lactamase inhibitor clavulanic acid; type: functional
[17] = system: Escherichia coli; test: Antimicrobial activity against Escherichia coli XL-1 Blue transconjugant harboring beta-lactamase CTX-M-64 by broth microdilution method in presence of 4 ug/ml beta-lactamase inhibitor clavulanic acid; type: functional
[18] = system: Escherichia coli; test: Antimicrobial activity against rifampicin-resistant Escherichia coli X1037 transconjugant by broth microdilution method in presence of 4 ug/ml beta-lactamase inhibitor clavulanic acid; type: functional
[19] = system: Escherichia coli; test: Antimicrobial activity against Escherichia coli XL-1 Blue harboring plasmid CL1920 by broth microdilution method in presence of 4 ug/ml beta-lactamase inhibitor clavulanic acid; type: functional
[20] = system: Escherichia coli; test: Antimicrobial activity against rifampicin-resistant Escherichia coli X1037 by broth microdilution method in presence of 4 ug/ml beta-lactamase inhibitor clavulanic acid; type: functional
[21] = system: Shigella sonnei; test: Antimicrobial activity against Shigella sonnei UIH-1 expressing beta-lactamase CTX-M-64 by broth microdilution method in presence of beta-lactamase inhibitor clavulanic acid
[22] = system: Escherichia coli; test: Antimicrobial activity against Escherichia coli XL-1 Blue harboring plasmid CL1920 by broth microdilution method in presence of beta-lactamase inhibitor clavulanic acid
[23] = system: Escherichia coli; test: Antimicrobial activity against rifampicin-resistant Escherichia coli X1037 by broth microdilution method in presence of beta-lactamase inhibitor clavulanic acid
[24] = system: Escherichia coli; test: Antimicrobial activity against rifampicin-resistant Escherichia coli X1037 transconjugant by broth microdilution method in presence of beta-lactamase inhibitor clavulanic acid
[25] = Escherichia coli, XL-1 Blue, read-out: MIC
[26] = Shigella sonnei, UIH-1, read-out: MIC

| Compound | MIC [1] [µg/mL] | MIC [3] [µg/mL] | MIC [4] [µg/mL] | MIC [5, 25] [µg/mL] | MIC [2, 26] [µg/mL] | also measured |
| --- | --- | --- | --- | --- | --- | --- |
| CO[C@@]1(NC(=O)CSCC#N)C(=O)N2C(C(=O)O)=C(CSc3nnnn3C)CS[C@@H]21 [CEFMETAZOLE] | 1 (≈ 2.12 µM) | 1 (≈ 2.12 µM) | ≤ 0.5 | 1 (≈ 2.12 µM) |  | MIC [2]: <=0.5 ug ml-1 |
| O=C(O)[C@H]1/C(=C/CO)O[C@@H]2CC(=O)N21 [CLAVULANIC ACID] |  |  |  |  |  | IC50 [6]: 0.01 µM |
| C[C@@H](O)[C@H]1C(=O)N2C(C(=O)O)=C(SCCNC=N)C[C@H]12 [IMIPENEM ANHYDROUS] | ≤ 0.5 | ≤ 0.5 | ≤ 0.5 | ≤ 0.5 | ≤ 0.5 |  |
| C[C@@H](O)[C@H]1C(=O)N2C(C(=O)O)=C(S[C@@H]3CN[C@H](C(=O)N(C)C)C3)[C@H](C)[C@H]12 [MEROPENEM] | ≤ 0.5 | ≤ 0.5 | ≤ 0.5 | ≤ 0.5 | ≤ 0.5 |  |
| CCN1CCN(C(=O)N[C@@H](C(=O)N[C@@H]2C(=O)N3C(C(=O)O)=C(CSc4nnnn4C)CS[C@H]23)c2ccc(O)cc2)C(=O)C1=O [CEFOPERAZONE] |  |  |  |  |  | MIC [7]: 8 µg/mL; MIC [8]: 8 µg/mL (≈ 12.4 µM); MIC [9]: > 32 µg/mL; MIC [10]: > 32 µg/mL |
| CO[C@@]1(NC(=O)CSC(F)F)C(=O)N2C(C(=O)O)=C(CSc3nnnn3CCO)CO[C@@H]21 [FLOMOXEF] |  |  |  |  |  | MIC [11]: ≤ 1 µg/mL; MIC [8]: ≤ 1 µg/mL; MIC [10]: ≤ 1 µg/mL; MIC [12]: ≤ 1 µg/mL; MIC [13]: ≤ 1 µg/mL |
| CO/N=C(\C(=O)N[C@@H]1C(=O)N2C(C(=O)[O-])=C(C[n+]3ccn4ncccc43)CS[C@H]12)c1nsc(N)n1 [CEFOZOPRAN] | > 16 | ≤ 1 | ≤ 1 | > 16 | > 16 |  |
| CC1(C)S[C@@H]2[C@H](NC(=O)[C@H](N)c3ccccc3)C(=O)N2[C@H]1C(=O)O [AMPICILLIN] | > 16 | ≤ 2 | ≤ 2 | > 16 | > 16 | Km [14]: 19.5 µM; kcat [14]: 36.9 s⁻¹; kcat/Km [15]: 1.9 ×10⁶ /M/s |
| CO[C@@]1(NC(=O)C2SC(=C(C(N)=O)C(=O)O)S2)C(=O)N2C(C(=O)O)=C(CSc3nnnn3C)CS[C@@H]21 (stereo not given in full) [CEFOTETAN] | ≤ 0.5 | ≤ 0.5 | ≤ 0.5 | 8 (≈ 13.9 µM) | ≤ 0.5 |  |
| CN(C)CCn1nnnc1SCC1=C(C(=O)O)N2C(=O)[C@@H](NC(=O)Cc3csc(N)n3)[C@H]2SC1 [CEFOTIAM] |  |  |  |  |  | MIC [11]: > 16 µg/mL; MIC [8]: > 16 µg/mL; MIC [10]: > 16 µg/mL; MIC [12]: ≤ 8 µg/mL; MIC [13]: ≤ 8 µg/mL |
| COCC1=C(C(=O)O)N2C(=O)[C@@H](NC(=O)/C(=N\OC)c3csc(N)n3)[C@H]2SC1 [CEFPODOXIME] | > 64 | ≤ 0.5 | ≤ 0.5 | > 64 | > 64 |  |
| CO/N=C(\C(=O)N[C@@H]1C(=O)N2C(C(=O)[O-])=C(C[N+]3(C)CCCC3)CS[C@H]12)c1csc(N)n1 | > 32 |  |  | > 32 | > 32 | Km [14]: 505 µM; kcat [14]: 67.7 s⁻¹; kcat/Km [15]: 1.3 ×10⁵ /M/s |
| CO/N=C(\C(=O)N[C@@H]1C(=O)N2C(C(=O)O)=C(COC(C)=O)CS[C@H]12)c1csc(N)n1 [CEFOTAXIME] | 2050 (≈ 4500 µM) | ≤ 0.25 | ≤ 0.25 |  | 1020 (≈ 2250 µM) | MIC [16]: ≤ 0.12 µg/mL; MIC [17]: ≤ 0.12 µg/mL; Km [14]: 103 µM; kcat [14]: 197 s⁻¹; kcat/Km [15]: 1.9 ×10⁶ /M/s; MIC [18]: ≤ 0.12 µg/mL; MIC [5]: >2048 µg/mL; MIC [19]: ≤ 0.12 µg/mL; MIC [20]: ≤ 0.12 µg/mL |
| CO/N=C(\C(=O)N[C@@H]1C(=O)N2C(C(=O)[O-])=C(C[n+]3cccc4c3CCC4)CS[C@H]12)c1csc(N)n1 [CEFPIROME] | > 16 | ≤ 1 | ≤ 1 | > 16 | > 16 |  |
| O=C(Cc1cccs1)N[C@@H]1C(=O)N2C(C(=O)O)=C(/C=C/c3ccc([N+](=O)[O-])cc3[N+](=O)[O-])CS[C@H]12 |  |  |  |  |  | Km [14]: 14.8 µM; kcat [14]: 252 s⁻¹; kcat/Km [15]: 1.7 ×10⁷ /M/s |
| N[C@@H](C(=O)N[C@@H]1C(=O)N2C(C(=O)O)=C(Cl)CS[C@H]12)c1ccccc1 [CEFACLOR ANHYDROUS] | > 16 | ≤ 2 | ≤ 2 | > 16 | > 16 |  |
| CO/N=C(\C(=O)N[C@@H]1C(=O)N2C(C(=O)O)=C(CSc3nc(=O)c(O)nn3C)CS[C@H]12)c1csc(N)n1 [CEFTRIAXONE] | 2050 (≈ 3690 µM) | ≤ 0.25 | ≤ 0.25 | 2050 (≈ 3690 µM) | 1020 (≈ 1850 µM) |  |
| CO[C@@]1(NC(=O)Cc2cccs2)C(=O)N2C(C(=O)O)=C(COC(N)=O)CS[C@@H]21 [CEFOXITIN] | ≤ 2 | 4 (≈ 9.36 µM) | ≤ 2 | 8 (≈ 18.7 µM) | ≤ 2 |  |
| C[C@H]1[C@H](NC(=O)/C(=N\OC(C)(C)C(=O)O)c2csc(N)n2)C(=O)N1S(=O)(=O)O [AZTREONAM] | 64 (≈ 147 µM) |  |  | 1020 (≈ 2350 µM) | 32 (≈ 73.5 µM) |  |
| CC1(C)S[C@@H]2[C@H](NC(=O)[C@H](N)c3ccc(O)cc3)C(=O)N2[C@H]1C(=O)O [AMOXICILLIN] | 2 (≈ 5.47 µM) | 2 (≈ 5.47 µM) | ≤ 1 | 8 (≈ 21.9 µM) | 2 (≈ 5.47 µM) | MIC [17]: 8 µg/mL; MIC [21]: 2 µg/mL; MIC [22]: 2 µg/mL; MIC [23]: ≤ 1 µg/mL; MIC [24]: 2 µg/mL |
| CCN1CCN(C(=O)N[C@@H](C(=O)N[C@@H]2C(=O)N3[C@@H]2SC(C)(C)[C@@H]3C(=O)O)c2ccccc2)C(=O)C1=O [PIPERACILLIN] | > 64 | ≤ 8 | ≤ 8 | > 64 | > 64 |  |
| Cc1nnc(SCC2=C(C(=O)O)N3C(=O)[C@@H](NC(=O)Cn4cnnn4)[C@H]3SC2)s1 [CEFAZOLIN] |  |  |  |  |  | MIC [11]: > 16 µg/mL; MIC [8]: > 16 µg/mL; MIC [10]: > 16 µg/mL |
| CC(=O)OCC1=C(C(=O)O)N2C(=O)[C@@H](NC(=O)Cc3cccs3)[C@H]2SC1 |  |  |  |  |  | Km [14]: 37.9 µM; kcat [14]: 185 s⁻¹; kcat/Km [15]: 4.9 ×10⁶ /M/s |
| CC(C)(O/N=C(\C(=O)N[C@@H]1C(=O)N2C(C(=O)[O-])=C(C[n+]3ccccc3)CS[C@H]12)c1csc(N)n1)C(=O)O [CEFTAZIDIME] | 64 (≈ 117 µM) | ≤ 0.25 | ≤ 0.25 | 2050 (≈ 3750 µM) | 32 (≈ 58.5 µM) | MIC [16]: ≤ 0.12 µg/mL; MIC [17]: ≤ 0.5 µg/mL; MIC [18]: ≤ 0.12 µg/mL; MIC [19]: ≤ 0.12 µg/mL; Ki [6]: > 10000 µM; MIC [20]: ≤ 0.12 µg/mL |

Source: ChEMBL document CHEMBL1629574, “Novel chimeric beta-lactamase CTX-M-64, a hybrid of CTX-M-15-like and CTX-M-14 beta-lactamases, found in a Shigella sonnei strain resistant to various oxyimino-cephalosporins, including ceftazidime” (Antimicrob Agents Chemother, 2009)
